Our source for the inhibition, IC50 and Activity values is ChEMBL document CHEMBL2062507, “Myxobacteria versus sponge-derived alkaloids: the bengamide family identified as potent immune modulating agents by scrutiny of LC-MS/ELSD libraries” (Bioorg Med Chem, 2012).

Calls of active or inactive are those of the source. The rule behind the calls is not given here.

Test [1] has as its system RAW264.7. As to the kind of experiment: Inhibition of LPS-stimulated NFkappaB activation transfected in mouse RAW264.7 cells at 0.01 to 10 uM after 4 hrs by measuring IKappaBalpha phosphorylation by Western blot analysis. It is filed as cell-based. Put shortly: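 RAW264.7 cells grown near confluent in 6-well plates and given increasing compound concentrations with LPS for 4 h at 37 °C. Lysed in SDS loading buffer, run on 4–15% SDS-PAGE gels and blotted. Probed with anti-phospho-IκB and anti-IκB (1:1000), then HRP secondary. Detected by chemiluminescence on film, β-actin as loading control.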
For orientation: A western blot detects proteins with antibodies after separation by electrophoresis.

In another test the test system is HCT-116. Nature of the test: Cytotoxicity against human HCT116 cells after 48 hrs by SRB assay. In kind it is functional, cell-based. The conditions noted are these: HCT-116, 48 h. For orientation: In SRB staining, fixed cells bind dye roughly in proportion to their protein.
Test [2] relates to RAW264.7. Nature of the test: Cytotoxicity against mouse RAW264.7 cells after 18 hrs by MTT assay. It is filed as cell-based. The conditions noted are these: RAW264.7, 18 h. Background: Formazan colour is commonly taken as a measure of viable cells.
A short description of test [3]: Inhibition of LPS-stimulated NFkappaB activation transfected in mouse RAW264.7 cells after 18 hrs by luciferase reporter gene assay. The conditions noted are these: RAW264.7, 18 h.
In test [4] the test system is RAW264.7. Nature of the test: Antiinflammatory activity in mouse RAW264.7 cells assessed as inhibition of LPS-stimulated TNFalpha expression up to 10 uM by quantitative RT-PCR analysis. In kind it is functional, cell-based. The method, boiled down: (§1)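 LPS (100 ng/mL)-stimulated RAW264.7 cells co-treated with compound at 0.01–10 μM. Total RNA (0.5 μg) DNase I-treated, reverse transcribed, cDNAs pooled per condition, SYBR Green real-time PCR array. mRNA normalised to GAPDH. Three independent experiments, one-way ANOVA, p<0.05 taken as significant.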

The test system of test [5] is RAW264.7. As to the kind of experiment: Antiinflammatory activity in mouse RAW264.7 cells assessed as inhibition of LPS-stimulated nitric oxide production up to 10 uM after 30 mins by Greiss method. In kind it is functional, cell-based. The method, boiled down: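 RAW264.7 cells grown 24 h in RPMI1640 in 96-well plates, then given fresh medium with compound and E. coli 055:B5 LPS. Supernatant mixed with Griess reagent (sulfanilamide, N-1-naphthylethylenediamine, H3PO4) for 30 min at room temperature in the dark. Absorbance read at 530 nm and converted to nitrite using a sodium nitrite standard curve.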

Test [6] has as its system RAW264.7. Nature of the test: Antiinflammatory activity in mouse RAW264.7 cells assessed as inhibition of LPS-stimulated iNOS expression up to 10 uM by quantitative RT-PCR analysis. It is filed as functional, cell-based. The method, boiled down:
as §1

Test [7] relates to RAW264.7. Nature of the test: Antiinflammatory activity in mouse RAW264.7 cells assessed as inhibition of LPS-stimulated IL-6 expression up to 10 uM by quantitative RT-PCR analysis. In kind it is functional, cell-based. Put shortly:
as §1

Test [8] relates to RAW264.7. As to the kind of experiment: Antiinflammatory activity in mouse RAW264.7 cells assessed as inhibition of LPS-stimulated MCP1 expression up to 10 uM by quantitative RT-PCR analysis. It is filed as functional, cell-based. The method, boiled down: as §1

Take `CO[C@@H](C(=O)N[C@H]1CCCCNC1=O)[C@H](O)[C@@H](O)[C@H](O)/C=C/C(C)C` [BENGAMIDE E]: the inhibition result in the test on RAW264.7 [1] was “Active”. For the same molecule, the values for the IC50 (in the test with HCT-116; with RAW264.7 [2]; in test [3]) were 60 nM, above 50000 nM and 7500 nM, respectively.

With `CCC(C)/C=C/[C@@H](O)[C@H](O)[C@@H](O)[C@@H](OC)C(=O)N[C@H]1CCCCN(C)C1=O` (mixture of isomers), the IC50 (usually the concentration at which inhibition is half-maximal) in the test with HCT-116 is 1500 nM; in the test on RAW264.7 [2], above 50000 nM; in [3] it was 2000 nM.

Take `CCCCCCCCCCCCCC(=O)O[C@H]1CC[C@H](NC(=O)[C@H](OC)[C@H](O)[C@@H](O)[C@H](O)/C=C/C(C)C)C(=O)N(C)C1` [BENGAMIDE B]: the Activity result in the test on RAW264.7 [4], in the test with RAW264.7 [7] and in the test with RAW264.7 [8] was “Dose-dependent effect” each time. The IC50 in the test on RAW264.7 [4] was 500 nM; in the test on HCT-116, 2 nM; in the test with RAW264.7 [2], above 50000 nM; in [3] it was 85 nM; in the test on RAW264.7 [7], 500 nM; in the test with RAW264.7 [8], 500 nM. Moreover, in the test with RAW264.7 [1], the inhibition result was “Active”. In addition, the result in the test on RAW264.7 [5] and with RAW264.7 [6] was inactive.

The molecule `CCCCCCCCCCCCCC(=O)O[C@H](/C=C/C(C)C)[C@H](O)[C@@H](O)[C@@H](OC)C(=O)N[C@H]1CCCCNC1=O` [BENGAMIDE P] registered an IC50 in the test on HCT-116 of 730 nM.

Consider `CCCCCCCCCCCCCC(=O)O[C@H]1CC[C@H](NC(=O)[C@H](OC)[C@H](O)[C@@H](O)[C@H](O)/C=C/C(C)C)C(=O)NC1` [BENGAMIDE A], for which the Activity entry in the test on RAW264.7 [4], with RAW264.7 [7] and in the test with RAW264.7 [8] was “Dose-dependent effect” in each case. The IC50 in the test with RAW264.7 [4] was 500 nM; with HCT-116 it was 18 nM; with RAW264.7 [2], above 50000 nM; in test [3], 75 nM; in the test on RAW264.7 [7], 1000 nM; in the test on RAW264.7 [8], 500 nM. Besides, the inhibition result in the test with RAW264.7 [1] is “Active”. Also, the outcome with RAW264.7 [5] and with RAW264.7 [6] was inactive.

As for `CO[C@@H](C(=O)N[C@H]1CC[C@@H](OC(=O)C2CCCCC2)CN(C)C1=O)[C@H](O)[C@@H](O)[C@H](O)/C=C/C(C)(C)C`, the IC50 in the test with HCT-116 was 40 nM; in the test with RAW264.7 [2], above 50000 nM; in [3] it was 500 nM.

In the case of `CCC(C)/C=C/[C@@H](O)[C@H](O)[C@@H](O)[C@@H](OC)C(=O)N[C@H]1CCCCNC1=O` (mixture of isomers), the IC50 with HCT-116 is 1100 nM; in the test with RAW264.7 [2] it was above 50000 nM; in [3] it was 2000 nM.

As to `CC1=C(O)C(=O)C=C2C1=CC=C1[C@@]2(C)CC[C@@]2(C)[C@@H]3C[C@](C)(C(=O)O)CC[C@]3(C)CC[C@]12C` [CELASTROL], the IC50 with RAW264.7 [2] is above 50000 nM; in test [3], 200 nM.
